Reference: ChEMBL document CHEMBL1128722, “Mechanism-based isocoumarin inhibitors for human leukocyte elastase. Effect of the 7-amino substituent and 3-alkoxy group in 3-alkoxy-7-amino-4-chloroisocoumarins on inhibitory potency” (J Med Chem, 1995)
The source made the active and inactive calls. The rule behind the calls is not given here.

Key:
[1] = biological target: Chymotrypsinogen A (Bos taurus) (UniProt P00766); assay: The second order inactivation rate constant was expressed as inhibition of chymotrypsin (ChT). Inhibitor concentrations were 3.4-70 uM
Method in brief: (§1)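 Kitz–Wilson incubation method. Enzyme was preincubated with inhibitor (added in DMSO) in 0.1 M HEPES, 0.5 M NaCl, pH 7.5, at 25 °C. Aliquots were taken over time and diluted into pNA substrate: HLE MeO-Suc-Ala-Ala-Pro-Val-pNA (0.2–0.5 mM), PPE Suc-Ala-Ala-Ala-pNA, ChT and Cat G Suc-Val-Pro-Phe-pNA (0.4–0.5 mM). Release was read at 410 nm. kobs/[I] from ln(v0/vt) vs time. Mean of two determinations. Fast rates measured with equimolar inhibitor and enzyme.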

[2] = biological target: T1, Neutrophil elastase (Homo sapiens) (UniProt P08246); assay: Inhibition of human leukocyte elastase(HLE) at 0.7-1.7 uM; method in brief: as §1
T1 sequence (whole entry): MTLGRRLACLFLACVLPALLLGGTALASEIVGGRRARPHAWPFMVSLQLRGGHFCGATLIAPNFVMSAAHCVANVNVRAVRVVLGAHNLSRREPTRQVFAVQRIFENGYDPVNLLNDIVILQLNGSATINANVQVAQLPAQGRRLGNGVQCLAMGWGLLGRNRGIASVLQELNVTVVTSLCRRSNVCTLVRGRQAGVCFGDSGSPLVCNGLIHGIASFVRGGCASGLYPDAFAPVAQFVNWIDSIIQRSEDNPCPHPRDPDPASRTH

[3] = biological target: T2, Chymotrypsin-like elastase family member 2A (Sus scrofa) (UniProt P08419); assay: The second order inactivation rate constant was expressed as inhibition of porcine pancreatic elastase (PPE). Inhibitor concentrations were 34-56 uM; method in brief: as §1
T2 sequence (whole entry): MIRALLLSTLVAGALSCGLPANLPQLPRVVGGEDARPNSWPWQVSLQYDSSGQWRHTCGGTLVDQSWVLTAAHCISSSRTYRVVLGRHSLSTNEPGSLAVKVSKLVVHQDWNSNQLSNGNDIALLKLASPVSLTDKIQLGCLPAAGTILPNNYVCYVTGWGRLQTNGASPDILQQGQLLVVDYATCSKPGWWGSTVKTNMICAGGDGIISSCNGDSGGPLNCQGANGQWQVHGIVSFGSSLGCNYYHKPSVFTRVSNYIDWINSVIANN

[4] = biological target: Chymotrypsinogen A (Bos taurus) (UniProt P00766); assay: The second order inactivation rate constant was expressed as inhibition of chymotrypsin (ChT).Inhibitor concentrations were 360-570 uM; method in brief: as §1
[5] = biological target: T1, Neutrophil elastase (Homo sapiens); assay: The second order inactivation rate constant was expressed as inhibition of human leukocyte elastase (HLE). Inhibitor concentrations were 0.4-4 uM; method in brief: as §1
[6] = biological target: T2, Chymotrypsin-like elastase family member 2A (Sus scrofa); assay: The second order inactivation rate constant was expressed as inhibition of porcine pancreatic elastase (PPE).Inhibitor concentrations were 2-600 uM; method in brief: as §1
[7] = biological target: T2, Chymotrypsin-like elastase family member 2A (Sus scrofa); assay: Percent activity regained after 17h of incubation with hydroxylamine (Non-preincubated Pancreatic elastase).
Method in brief: (§2)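 Without preincubation, hydroxylamine was added immediately after inhibition at [I]/PPE 200:1, and activity was read after 17 h. With preincubation, the 1:1 [I]/PPE complex stood 20 h at room temperature in buffer before hydroxylamine was added. Activity read at 1–17 h.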

[8] = biological target: T2, Chymotrypsin-like elastase family member 2A (Sus scrofa); assay: Percent activity regained after 20h of pre-incubation before addition of hydroxylamine (Preincubated Pancreatic elastase).; method in brief: as §2
[9] = Half-life for hydrolysis was determined from kinetic constant.; type: ADME
Method in brief: (§3)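 Spontaneous hydrolysis in 0.1 M HEPES, 0.5 M NaCl, pH 7.5, 10% v/v DMSO final, 25 °C. Inhibitor added from 2.9–5.0 mM DMSO stock. Ring opening followed as absorbance decrease at 385 nm (ε385 = 3300 M⁻¹ cm⁻¹). Half-life from the first-order rate. Two determinations, standard errors ±15% or less.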

[10] = biological target: T3, Cathepsin G (Homo sapiens) (UniProt P08311); assay: Inhibition of cathepsin G at 35-710 uM; method in brief: as §1
T3 sequence (whole entry): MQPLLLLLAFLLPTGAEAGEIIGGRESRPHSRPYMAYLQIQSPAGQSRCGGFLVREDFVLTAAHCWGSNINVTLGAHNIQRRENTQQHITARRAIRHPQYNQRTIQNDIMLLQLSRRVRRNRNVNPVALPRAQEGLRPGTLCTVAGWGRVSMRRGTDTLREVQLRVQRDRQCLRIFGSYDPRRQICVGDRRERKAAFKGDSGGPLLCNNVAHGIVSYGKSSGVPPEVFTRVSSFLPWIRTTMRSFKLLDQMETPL

[11] = biological target: T1, Neutrophil elastase (Homo sapiens); assay: The second order inactivation rate constant was expressed as inhibition of human leukocyte elastase.; method in brief: as §1
[12] = biological target: T1, Neutrophil elastase (Homo sapiens); assay: Inhibition of human leukocyte elastase.; method in brief: as §1
[13] = biological target: T2, Chymotrypsin-like elastase family member 2A (Sus scrofa); assay: The second order inactivation rate constant expressed as inhibition of porcine pancreatic elastase (PPE).Inhibitor concentrations were 0.04-2.0 mM
[14] = biological target: Chymotrypsinogen A (Bos taurus) (UniProt P00766); assay: The second order inactivation rate constant was expressed as inhibition of chymotrypsin (ChT).Inhibitor concentrations were 1.7-58 uM;No inhibition; method in brief: as §1
[15] = biological target: T1, Neutrophil elastase (Homo sapiens); assay: The second order inactivation rate constant expressed as inhibition of human leukocyte elastase (HLE). Inhibitor concentrations were 0.07-710 uM; method in brief: as §1
[16] = biological target: T2, Chymotrypsin-like elastase family member 2A (Sus scrofa); assay: The second order inactivation rate constant was expressed as inhibition of porcine pancreatic elastase (PPE).Inhibitor concentrations were 0.04-2.0 uM;No inhibition; conditions: in the assay text read “0.04-2.0 mM” for “0.04-2.0 uM”; method in brief: as §1
[17] = biological target: T2, Chymotrypsin-like elastase family member 2A (Sus scrofa); assay: Percent activity regained after 17h of incubation with hydroxylamine (Non-preincubated PPE).; method in brief: as §2
[18] = Half-life for hydrolysis of compound was determined from kinetic constant.; type: ADME; method in brief: as §3
[19] = biological target: T3, Cathepsin G (Homo sapiens); assay: The second order inactivation rate constant was expressed as inhibition of cathepsin G(Cat G).Inhibitor concentrations were 35-710 uM; No inhibition; method in brief: as §1
[20] = biological target: T3, Cathepsin G (Homo sapiens); assay: The second order inactivation rate constant was expressed as inhibition of cathepsin G (Cat G).Inhibitor concentrations were 35-710 uM; method in brief: as §1
[21] = biological target: T1, Neutrophil elastase (Homo sapiens); assay: Second order inactivation rate constant for inhibition of human leukocyte elastase.; method in brief: as §1

CCCOc1oc(=O)c2cc(NC(=O)[C@H](Cc3ccccc3)NS(=O)(=O)c3ccc(C)cc3)ccc2c1Cl
k obs / 1 [1]: 6100 M⁻¹ s⁻¹
k obs / 1 [2]: 33000 M⁻¹ s⁻¹
k obs / 1 [3]: 520 M⁻¹ s⁻¹

COc1oc(=O)c2cc(NC(=O)[C@H](Cc3ccccc3)NC(=O)c3ccc([N+](=O)[O-])cc3)ccc2c1Cl
k obs / 1 [4]: 30 M⁻¹ s⁻¹
k obs / 1 [5]: 130000 M⁻¹ s⁻¹
k obs / 1 [6]: 64 M⁻¹ s⁻¹
Activity regained [7]: 91%
Activity regained [8]: 6%

Nc1ccc2c(Cl)c(OCCBr)oc(=O)c2c1
half-life [9]: 2.4 h
K obs / 1 [10]: 410 M⁻¹ s⁻¹
K obs / 1 [11]: 200000 M⁻¹ s⁻¹
[I] [12]: 0.07 µM
K obs / 1 [13]: 1000 M⁻¹ s⁻¹

O=C(CCC(=O)OCc1ccccc1)Nc1ccc2c(Cl)c(OCCBr)oc(=O)c2c1
K obs / 1 [14]: inactive
K obs / 1 [15]: 3210 M⁻¹ s⁻¹
K obs / 1 [16]: inactive

COc1oc(=O)c2cc(NC(=O)[C@H](Cc3ccccc3)NC(=O)c3ccccc3)ccc2c1Cl
k obs / 1 [4]: 55 M⁻¹ s⁻¹
k obs / 1 [5]: 180000 M⁻¹ s⁻¹
k obs / 1 [6]: 530 M⁻¹ s⁻¹
Activity regained [17]: 91%
Activity regained [8]: 31%
half-life [18]: > 48 h

CCCOc1oc(=O)c2cc(N/C(S)=N/c3ccccc3)ccc2c1Cl
k obs / 1 [1]: 240 M⁻¹ s⁻¹
k obs / 1 [2]: > 170000 M⁻¹ s⁻¹
k obs / 1 [3]: 59 M⁻¹ s⁻¹

O=C(Nc1ccccc1)Nc1ccc2c(Cl)c(OCCBr)oc(=O)c2c1
K obs / 1 [19]: inactive
K obs / 1 [15]: 1.2e+06 M⁻¹ s⁻¹
K obs / 1 [13]: 36 M⁻¹ s⁻¹

CCCOc1oc(=O)c2cc(NC(=O)NCC)ccc2c1Cl
k obs / 1 [1]: 12000 M⁻¹ s⁻¹
k obs / 1 [2]: > 280000 M⁻¹ s⁻¹
k obs / 1 [3]: 220 M⁻¹ s⁻¹

CCCOc1oc(=O)c2cc(NC(=O)Nc3ccccc3)ccc2c1Cl
k obs / 1 [1]: 5200 M⁻¹ s⁻¹
k obs / 1 [2]: 140000 M⁻¹ s⁻¹
k obs / 1 [3]: 1600 M⁻¹ s⁻¹

CCCOc1oc(=O)c2cc(N/C(S)=N/Cc3ccccc3)ccc2c1Cl
k obs / 1 [1]: 120 M⁻¹ s⁻¹
k obs / 1 [2]: > 130000 M⁻¹ s⁻¹
k obs / 1 [3]: 79 M⁻¹ s⁻¹

O=C(CCc1ccccc1)Nc1ccc2c(Cl)c(OCCCBr)oc(=O)c2c1
K obs / 1 [19]: inactive

Nc1ccc2c(Cl)c(OCCCBr)oc(=O)c2c1
half-life [9]: 3.2 h
K obs / 1 [20]: 210 M⁻¹ s⁻¹
k obs / 1 [21]: 4000 M⁻¹ s⁻¹
K obs / 1 [15]: 4000 M⁻¹ s⁻¹
[I] [12]: 3.4 µM
K obs / 1 [13]: 10 M⁻¹ s⁻¹

COc1oc(=O)c2cc(NC(=O)[C@H](Cc3ccccc3)NC(=O)c3cccc(C)c3)ccc2c1Cl
k obs / 1 [4]: 64 M⁻¹ s⁻¹
k obs / 1 [5]: 130000 M⁻¹ s⁻¹
k obs / 1 [6]: 1600 M⁻¹ s⁻¹
half-life [18]: > 48 h

CC(C)(C)OC(=O)N[C@H](Cc1ccccc1)C(=O)Nc1ccc2c(Cl)c(OCCCBr)oc(=O)c2c1
K obs / 1 [19]: inactive
K obs / 1 [15]: 1480 M⁻¹ s⁻¹

CC(C)(C)OC(=O)N[C@@H](Cc1ccccc1)C(=O)Nc1ccc2c(Cl)c(OCCCBr)oc(=O)c2c1
K obs / 1 [19]: inactive
K obs / 1 [15]: 1320 M⁻¹ s⁻¹

COc1oc(=O)c2cc(NC(=O)[C@H](Cc3ccccc3)NC(=O)c3ccc(C)cc3)ccc2c1Cl
k obs / 1 [4]: 130 M⁻¹ s⁻¹
k obs / 1 [5]: 170000 M⁻¹ s⁻¹
k obs / 1 [6]: 83 M⁻¹ s⁻¹
Activity regained [7]: 91%
Activity regained [8]: 14%
half-life [18]: > 48 h
